Measured values: ChEMBL document CHEMBL2169743, “Identification of novel 2-((1-(benzyl(2-hydroxy-2-phenylethyl)amino)-1-oxo-3-phenylpropan-2-yl)carbamoyl)benzoic acid analogues as BMP-2 stimulators” (J Med Chem, 2012)
The source made the active and inactive calls. The calls are words filed in the database; no cut-off is given here.

Assays:
Calvarial osteoblast [1] = assay: Osteogenic activity in Sprague-Dawley rat calvarial osteoblasts assessed as BMP-2 level at 10 nM after 48 hrs by ELISA relative to control; assay type: functional
Calvarial osteoblast [2] = assay: Osteogenic activity in Sprague-Dawley rat calvarial osteoblasts assessed as BMP-2 level at 100 nM after 48 hrs by ELISA relative to control; assay type: functional
Calvarial osteoblast [3] = assay: Osteogenic activity in Sprague-Dawley rat calvarial osteoblasts assessed as BMP-2 level at 1000 nM after 48 hrs by ELISA relative to control; assay type: functional
Calvarial osteoblast [4] = assay: Osteogenic activity in Sprague-Dawley rat calvarial osteoblasts assessed as BMP-2 level at 0.1 nM after 48 hrs by ELISA relative to control; assay type: functional
Calvarial osteoblast [5] = assay: Osteogenic activity in Sprague-Dawley rat calvarial osteoblasts assessed as BMP-2 level at 1 nM after 48 hrs by ELISA relative to control; assay type: functional
Calvarial osteoblast [6] = assay: Osteogenic activity in Sprague-Dawley rat calvarial osteoblasts assessed as BMP-2 mRNA expression at 0.1 to 1000 nM after 48 hrs by qPCR analysis relative to control; assay type: functional, cell-based
Rattus norvegicus [7] = assay: Osteogenic activity in Sprague-Dawley rat femur drill-hole fracture model assessed as increase in trabecular thickness at 1 to 5 mg/kg/day after 2 weeks by micro-CT method relative to vehicle-treated control; assay type: functional, organism-based
In short: (§1)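 Same rat femoral drill-hole model: 10 rats/group, 1.0 or 5.0 mg·kg⁻¹·day⁻¹ or gum acacia vehicle for 2 weeks starting the day after injury. Femurs taken at autopsy; μCT of the drill-hole gives BV/TV, Tb.N, Tb.Th, Tb.Sp, Conn.Dens and SMI. Mean ± SEM.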

Rattus norvegicus [8] = assay: Osteogenic activity in Sprague-Dawley rat femur drill-hole fracture model assessed as increase in trabecular number at 1 to 5 mg/kg/day after 2 weeks by micro-CT method relative to vehicle-treated control; assay type: functional, organism-based; in short: as §1
Rattus norvegicus [9] = assay: Osteogenic activity in Sprague-Dawley rat femur drill-hole fracture model assessed as increase in connection density at 1 to 5 mg/kg/day after 2 weeks by micro-CT method relative to vehicle-treated control; assay type: functional, organism-based; in short: as §1
Rattus norvegicus [10] = assay: Osteogenic activity in Sprague-Dawley rat femur drill-hole fracture model assessed as increase in bone volume/trabecular volume at 1 to 5 mg/kg/day after 2 weeks by micro-CT method relative to vehicle-treated control; assay type: functional, organism-based; in short: as §1
Calvarial osteoblast [11] = assay: Induction of Runx-2 mRNA expression in Sprague-Dawley rat calvarial osteoblasts at 10 nM after 72 hrs by qPCR analysis in presence of noggin; assay type: functional, cell-based
In short: (§2)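 Rat calvarial osteoblasts treated for 72 h with 10 nM compound, 100 ng/mL BMP-2 and 50 ng/mL noggin, alone or combined. Runx-2 and osteocalcin mRNA measured by qPCR. Data are mean ± SEM from three independent experiments.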

Rattus norvegicus [12] = assay: Toxicity in Sprague-Dawley rat assessed as effect on aorta BMP-7 mRNA expression at 1 to 5 mg/kg/day after 2 weeks by qPCR analysis relative to vehicle-treated control; assay type: organism-based; conditions: in vivo, 336 h
Rattus norvegicus [13] = assay: Toxicity in Sprague-Dawley rat assessed as effect on aorta BMP-4 mRNA expression at 1 to 5 mg/kg/day after 2 weeks by qPCR analysis relative to vehicle-treated control; assay type: organism-based; conditions: in vivo, 336 h
Rattus norvegicus [14] = species: Rattus norvegicus; assay: Osteogenic activity in Sprague-Dawley rat femur drill-hole fracture model assessed as increase in osteoblast formation after 2 weeks by calcein labeling-based confocal microscopy relative to vehicle-treated control; assay type: functional, organism-based
In short: (§3)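 Bilateral femoral diaphysis drill-hole (0.8 mm bit, 2 cm above knee) in rats, 10 per group. Daily dosing at 1.0 or 5.0 mg·kg⁻¹·day⁻¹, or gum acacia/water vehicle, from the day after injury for 2 weeks. Calcein 20 mg/kg i.p. given 2 days before autopsy. Acrylic-embedded 50 μm sections imaged by confocal microscopy; calcein intensity quantified. Mean ± SEM.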

Calvarial osteoblast [15] = assay: Induction of BMP-2 mRNA expression in Sprague-Dawley rat calvarial osteoblasts at 10 nM by qPCR analysis; assay type: functional, cell-based; conditions: TDE = time-dependent effect
In short: (§4)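 Primary calvarial osteoblasts from pooled 1–2-day-old Sprague–Dawley rat pups (both sexes), released by sequential Dispase/collagenase P digestion at 37 °C. Cells kept in osteoblast differentiation medium with 10 nM compound or vehicle and sampled at several time points (24 h up to 72 h) for qPCR. Results given as fold change, mean ± SEM, triplicate.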

Calvarial osteoblast [16] = assay: Induction of type 1 collagen mRNA expression in Sprague-Dawley rat calvarial osteoblasts at 10 nM by qPCR analysis; assay type: functional, cell-based; conditions: TDE = time-dependent effect; in short: as §4
Rattus norvegicus [17] = assay: Toxicity in Sprague-Dawley rat assessed as effect on cuspid valve BMP-4 mRNA expression at 1 to 5 mg/kg/day after 2 weeks by qPCR analysis relative to vehicle-treated control; assay type: organism-based; conditions: in vivo, 336 h
Rattus norvegicus [18] = assay: Osteogenic activity in Sprague-Dawley rat femur drill-hole fracture model assessed as bone formation at 1 mg/kg/day after 2 weeks by calcein labeling-based confocal microscopy relative to vehicle-treated control; assay type: functional; in short: as §3
Rattus norvegicus [19] = assay: Osteogenic activity in Sprague-Dawley rat femur drill-hole fracture model assessed as decrease in structure model index at 1 to 5 mg/kg/day after 2 weeks by micro-CT method relative to vehicle-treated control; assay type: functional, organism-based; in short: as §1
Calvarial osteoblast [20] = assay: Induction of […] mRNA expression in Sprague-Dawley rat calvarial osteoblasts at 10 nM by qPCR analysis; assay type: functional, cell-based; conditions: TDE = time-dependent effect; in short: as §4
MC3T3-E1 [21] = assay: Inhibition of 20S proteasome in mouse MC3T3-E1 cells after 48 hrs by Bradford assay; assay type: cell-based
In short: (§5)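 MC3T3-E1 cells seeded at 2 × 10⁶/well and treated for 48 h. Lysed in HEPES pH 7.5/EDTA/NaCl/1% Triton X-100 on ice; protein measured by Bradford. 10 μg lysate incubated with fluorogenic 20S proteasome substrate for 1 h at 37 °C in the dark, fluorescence read at 380/460 nm. Lactacystin 25 μM as reference. Mean ± SEM, three independent experiments.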

Rattus norvegicus [22] = assay: Osteogenic activity in Sprague-Dawley rat femur drill-hole fracture model assessed as bone formation at 5 mg/kg/day after 2 weeks by calcein labeling-based confocal microscopy relative to vehicle-treated control; assay type: functional; in short: as §3
Calvarial osteoblast [23] = assay: Induction of Runx mRNA expression in Sprague-Dawley rat calvarial osteoblasts at 10 nM by qPCR analysis; assay type: functional, cell-based; conditions: TDE = time-dependent effect; in short: as §4
Calvarial osteoblast [24] = assay: Induction of […] mRNA expression in Sprague-Dawley rat calvarial osteoblasts at 10 nM after 72 hrs by qPCR analysis in presence of noggin; assay type: functional, cell-based; in short: as §2
Rattus norvegicus [25] = species: Rattus norvegicus; assay: Osteogenic activity in Sprague-Dawley rat femur drill-hole fracture model assessed as increase in callus regeneration after 2 weeks by calcein labeling-based confocal microscopy relative to vehicle-treated control; assay type: functional, organism-based; in short: as §3
Rattus norvegicus [26] = assay: Toxicity in Sprague-Dawley rat assessed as effect on cuspid valve BMP-7 mRNA expression at 1 to 5 mg/kg/day after 2 weeks by qPCR analysis relative to vehicle-treated control; assay type: organism-based; conditions: in vivo, 336 h
Rattus norvegicus [27] = assay: Toxicity in Sprague-Dawley rat assessed as effect on aorta BMP-2 mRNA expression at 1 to 5 mg/kg/day after 2 weeks by qPCR analysis relative to vehicle-treated control; assay type: organism-based; conditions: in vivo, 336 h
Calvarial osteoblast [28] = assay: Induction of mineralization in Sprague-Dawley rat calvarial osteoblasts assessed as increase of mineralized nodule formation at 10 nM after 21 days by Alizarin Red S staining relative to vehicle-treated control; assay type: functional, cell-based
In short: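 Rat calvarial osteoblasts grown to 80% confluence, then plated at 25 000 cells/well in differentiation medium (growth medium plus 50 μg/mL ascorbic acid and […]) with 10 nM compound or vehicle. Medium changed every other day for 21 days. Cells fixed in 4% paraformaldehyde and stained with 40 mM Alizarin Red S (pH 4.5). Dye extracted with 10% acetic acid at 85 °C, neutralized, OD 405 nm read.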

MC3T3-E1 [29] = assay: Inhibition of 20S proteasome in mouse MC3T3-E1 cells at 100 nM after 48 hrs by Bradford assay; assay type: cell-based; in short: as §5
Rattus norvegicus [30] = assay: Osteogenic activity in Sprague-Dawley rat femur drill-hole fracture model assessed as decrease in trabecular spacing at 1 to 5 mg/kg/day after 2 weeks by micro-CT method relative to vehicle-treated control; assay type: functional, organism-based; in short: as §1
Rattus norvegicus [31] = assay: Toxicity in Sprague-Dawley rat assessed as effect on cuspid valve BMP-2 mRNA expression at 1 to 5 mg/kg/day after 2 weeks by qPCR analysis relative to vehicle-treated control; assay type: organism-based; conditions: in vivo, 336 h
Rattus norvegicus [32] = species: Rattus norvegicus; assay: Osteogenic activity in Sprague-Dawley rat femur drill-hole fracture model assessed as increase in osteoblast recruitment after 2 weeks by calcein labeling-based confocal microscopy relative to vehicle-treated control; assay type: functional, organism-based; in short: as §3

## Cc1ccc(S(=O)(=O)OC(CNC(=O)C(Cc2ccccc2)NC(=O)c2ccccc2C(=O)O)c2ccccc2)cc1 (stereo not drawn)
Calvarial osteoblast [1]
  Activity: 111.78%
Calvarial osteoblast [2]
  Activity: 114.88%
Calvarial osteoblast [3]
  Activity: 104%
Calvarial osteoblast [4]
  Activity: 119%
Calvarial osteoblast [5]
  Activity: 131.75%

## O=C(O)c1ccccc1C(=O)NC(Cc1ccccc1)C(=O)NCC(OCc1ccccc1)c1ccccc1 (stereo not drawn)
Calvarial osteoblast [1]
  Activity: 101.32%
Calvarial osteoblast [2]
  Activity: 117.2%
Calvarial osteoblast [3]
  Activity: 93.6%
Calvarial osteoblast [4]
  Activity: 87.8%
Calvarial osteoblast [5]
  Activity: 107.27%

## CC(=O)OC(CNC(=O)C(Cc1ccccc1)NC(=O)c1ccccc1C(=O)O)c1ccccc1 (stereo not drawn)
Calvarial osteoblast [1]
  Activity: 98.33%
Calvarial osteoblast [2]
  Activity: 96.03%
Calvarial osteoblast [3]
  Activity: 103%
Calvarial osteoblast [4]
  Activity: 106%
Calvarial osteoblast [5]
  Activity: 98.67%

## Cc1ccc(S(=O)(=O)OC(CN(Cc2ccccc2)C(=O)C(Cc2ccccc2)NC(=O)c2ccccc2C(=O)O)c2ccccc2)cc1 (stereo not drawn)
Calvarial osteoblast [1]
  Activity: 109.39%
Calvarial osteoblast [2]
  Activity: 98.7%
Calvarial osteoblast [3]
  Activity: 111%
Calvarial osteoblast [4]
  Activity: 122%
Calvarial osteoblast [5]
  Activity: 141.67%

## CC(=O)OC(CN(Cc1ccccc1)C(=O)C(Cc1ccccc1)NC(=O)c1ccccc1C(=O)O)c1ccccc1 (stereo not drawn)
Calvarial osteoblast [1]
  Activity: 83.45%
Calvarial osteoblast [2]
  Activity: 98.76%
Calvarial osteoblast [3]
  Activity: 100.6%
Calvarial osteoblast [4]
  Activity: 88.7%
Calvarial osteoblast [5]
  Activity: 89.49%

## N#CC(CN(Cc1ccccc1)C(=O)C(Cc1ccccc1)NC(=O)c1ccccc1C(=O)O)c1ccccc1 (stereo not drawn)
Calvarial osteoblast [1]
  Activity: 89.28%
Calvarial osteoblast [2]
  Activity: 96.69%
Calvarial osteoblast [3]
  Activity: 92.6%
Calvarial osteoblast [4]
  Activity: 83.6%
Calvarial osteoblast [5]
  Activity: 97.35%

## O=C(O)c1ccccc1C(=O)NC(Cc1ccccc1)C(=O)N(Cc1ccccc1)CC(OCc1ccccc1)c1ccccc1 (stereo not drawn)
Calvarial osteoblast [1]
  Activity: 98.34%
Calvarial osteoblast [2]
  Activity: 103.27%
Calvarial osteoblast [3]
  Activity: 92.6%
Calvarial osteoblast [4]
  Activity: 89.8%
Calvarial osteoblast [5]
  Activity: 100.66%

## O=C(OC(CN(Cc1ccccc1)C(=O)C(Cc1ccccc1)NC(=O)c1ccccc1C(=O)O)c1ccccc1)c1ccccc1 (stereo not drawn)
Calvarial osteoblast [1]
  Activity: 103.15%
Calvarial osteoblast [2]
  Activity: 103.15%
Calvarial osteoblast [3]
  Activity: 112%
Calvarial osteoblast [4]
  Activity: 98.4%
Calvarial osteoblast [5]
  Activity: 107.69%

## O=C(O)c1ccccc1C(=O)NC(Cc1ccccc1)C(=O)NCCc1ccccc1 (stereo not drawn)
Calvarial osteoblast [1]
  Activity: 114.24%
Calvarial osteoblast [2]
  Activity: 166.11%
Calvarial osteoblast [3]
  Activity: 132%
Calvarial osteoblast [4]
  Activity: 111%
Calvarial osteoblast [6]
  Activity: Active
Calvarial osteoblast [5]
  Activity: 122.8%

## O=C(O)c1ccccc1C(=O)NC(Cc1ccccc1)C(=O)N(Cc1ccccc1)CC(O)c1ccccc1 (stereo not drawn)
Rattus norvegicus [7]
  Activity: Active
Rattus norvegicus [8]
  Activity: Active
Rattus norvegicus [9]
  Activity: Active
Rattus norvegicus [10]
  Activity: Active
Calvarial osteoblast [11]
  Activity: inactive
Rattus norvegicus [12]
  Activity: Non-toxic
Calvarial osteoblast [1]
  Activity: 155.6%
Rattus norvegicus [13]
  Activity: Non-toxic
Rattus norvegicus [14]
  Activity: Dose-dependent effect
Calvarial osteoblast [15]
  Activity: tde
Calvarial osteoblast [2]
  Activity: 137.2%
Calvarial osteoblast [3]
  Activity: 133%
Calvarial osteoblast [16]
  Activity: tde
Rattus norvegicus [17]
  Activity: Non-toxic
Rattus norvegicus [18]
  fold change (FC): 2.16
Rattus norvegicus [19]
  Activity: Active
Calvarial osteoblast [20]
  Activity: tde
MC3T3-E1 [21]
  inhibition: Dose-dependent effect
Rattus norvegicus [22]
  fold change (FC): 3.12
Calvarial osteoblast [23]
  Activity: tde
Calvarial osteoblast [4]
  Activity: 140%
Calvarial osteoblast [24]
  Activity: inactive
Rattus norvegicus [25]
  Activity: Dose-dependent effect
Rattus norvegicus [26]
  Activity: Non-toxic
Calvarial osteoblast [6]
  Activity: Active
Calvarial osteoblast [5]
  Activity: 159.5%
Rattus norvegicus [27]
  Activity: Non-toxic
Calvarial osteoblast [28]
  Activity: Active
MC3T3-E1 [29]
  inhibition: inactive
Rattus norvegicus [30]
  Activity: Active
Rattus norvegicus [31]
  Activity: Non-toxic
Rattus norvegicus [32]
  Activity: Dose-dependent effect
